From ChEMBL document CHEMBL1154352, “Toll-like receptor 7 selective synthetic oligoribonucleotide agonists: synthesis and structure-activity relationship studies” (J Med Chem, 2009) come the findings set out here.

Activity calls are given as the source filed them. No cut-off for these calls is given here.

Series [1] has as its system PBMC. The series can be described thus: Immunomodulatory activity in human PBMC assessed as induction of TNFalpha at 100 ug/ml after 24 hrs. The class given is functional, cell-based. The method, boiled down:
(§1)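 Human PBMCs plated at 5 × 10^6 cells/mL; compounds dissolved in PBS added at various concentrations, 37 °C for 24 h. Supernatant cytokines/chemokines quantified with human Luminex multiplex kit.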

The test system of series [2] is Splenocyte. The series can be described thus: Immunomodulatory activity in C57BL/6 mouse splenocytes bearing TLR7 receptor assessed as IL6 release at 100 ug/ml after 24 hrs by ELISA. Type of series: functional, cell-based. The method, boiled down:
(§2)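 C57BL/6 splenocytes in RPMI 1640 with 10% FBS, penicillin/streptomycin, 2 mM L-glutamine, plated at 5 × 10^6 cells/mL; compounds in PBS added, 37 °C for 24 h. Supernatant IL-12 and IL-6 by ELISA; representative of three independent experiments.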
(In an ELISA, binding on a coated surface is turned into a signal by an enzyme label.)

Series [3] concerns Splenocyte. The experiment in a line: Immunomodulatory activity in C57BL/6 mouse splenocytes bearing TLR7 receptor assessed as IL12 release at 100 ug/ml after 24 hrs by ELISA. Type of series: functional, cell-based. The method, boiled down: as §2
Series [4] deals with T1, Toll-like receptor 8 (Homo sapiens) (UniProt Q9NR97).
T1 sequence (whole entry): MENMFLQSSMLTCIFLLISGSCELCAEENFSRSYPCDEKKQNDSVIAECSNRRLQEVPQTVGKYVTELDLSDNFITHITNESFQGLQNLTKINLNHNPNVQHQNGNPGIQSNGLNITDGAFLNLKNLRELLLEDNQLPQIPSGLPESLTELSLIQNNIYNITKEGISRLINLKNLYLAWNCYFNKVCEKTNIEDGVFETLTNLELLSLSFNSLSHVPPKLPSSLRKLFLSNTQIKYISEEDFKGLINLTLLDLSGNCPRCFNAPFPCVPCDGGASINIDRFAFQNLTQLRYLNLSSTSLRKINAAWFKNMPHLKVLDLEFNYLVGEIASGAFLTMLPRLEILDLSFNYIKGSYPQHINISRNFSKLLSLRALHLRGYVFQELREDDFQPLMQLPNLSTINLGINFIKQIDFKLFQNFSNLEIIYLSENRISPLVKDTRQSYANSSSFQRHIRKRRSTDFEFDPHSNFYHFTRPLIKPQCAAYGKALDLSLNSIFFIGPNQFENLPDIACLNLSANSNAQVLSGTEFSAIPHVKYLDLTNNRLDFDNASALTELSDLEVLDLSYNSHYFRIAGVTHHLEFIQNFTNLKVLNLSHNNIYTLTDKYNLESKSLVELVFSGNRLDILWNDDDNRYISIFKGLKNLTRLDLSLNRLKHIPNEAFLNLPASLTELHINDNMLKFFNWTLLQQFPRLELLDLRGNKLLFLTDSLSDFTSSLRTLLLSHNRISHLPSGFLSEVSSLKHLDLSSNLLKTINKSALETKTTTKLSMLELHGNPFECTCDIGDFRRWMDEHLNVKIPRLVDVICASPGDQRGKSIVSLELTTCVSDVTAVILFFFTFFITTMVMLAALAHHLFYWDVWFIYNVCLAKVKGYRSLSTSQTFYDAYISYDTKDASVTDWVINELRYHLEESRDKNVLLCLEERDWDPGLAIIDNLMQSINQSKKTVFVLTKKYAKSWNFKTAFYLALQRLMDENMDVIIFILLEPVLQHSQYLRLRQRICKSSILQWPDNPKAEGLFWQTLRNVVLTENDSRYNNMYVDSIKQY
The series can be described thus: Activation of human TLR8 expressed in HEK293XL assessed as fold induction of NF-kappaB activity at 50 ug/ml after 18 hrs by reporter gene assay relative to control. The method, boiled down:
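HEK293 cells stably expressing human TLR7 or TLR8, transiently transfected with SEAP reporter plasmid; medium replaced, SIMRA compounds added, 18 h incubation. Supernatant SEAP measured by QuantiBlue; expressed as fold increase in NF-κB activity over PBS control. Tabulated data at 50 μg/mL, representative of three independent experiments.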
On the technique in general: In a reporter assay the amount or activity of a reporter protein is the signal.

Series [5] has as its target Toll-like receptor 3 (Homo sapiens) (UniProt O15455). The experiment in a line: Activation of human TLR3 expressed in HEK293 assessed as induction of NF-kappaB activity reporter gene assay. The class given is cell-based.
Series [6] is described as follows: Metabolic stability in human serum assessed as full length product remaining after 10 mins by HPLC. The class given is ADME, cell-free. The conditions noted are these: read-out: Stability. The method, boiled down: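 About 0.5 A260 units compound in 1% human serum in PBS, 37 °C; aliquot taken at 10 min, analysed by anion-exchange HPLC for percent intact full-length product.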

The test system of series [7] is PBMC. The experiment in a line: Immunomodulatory activity in human PBMC assessed as induction of IFN-alpha at 100 ug/ml after 24 hrs.
In series [8] the target is T2, Toll-like receptor 9 (Mus musculus) (UniProt Q9EQU3).
T2 sequence (whole entry): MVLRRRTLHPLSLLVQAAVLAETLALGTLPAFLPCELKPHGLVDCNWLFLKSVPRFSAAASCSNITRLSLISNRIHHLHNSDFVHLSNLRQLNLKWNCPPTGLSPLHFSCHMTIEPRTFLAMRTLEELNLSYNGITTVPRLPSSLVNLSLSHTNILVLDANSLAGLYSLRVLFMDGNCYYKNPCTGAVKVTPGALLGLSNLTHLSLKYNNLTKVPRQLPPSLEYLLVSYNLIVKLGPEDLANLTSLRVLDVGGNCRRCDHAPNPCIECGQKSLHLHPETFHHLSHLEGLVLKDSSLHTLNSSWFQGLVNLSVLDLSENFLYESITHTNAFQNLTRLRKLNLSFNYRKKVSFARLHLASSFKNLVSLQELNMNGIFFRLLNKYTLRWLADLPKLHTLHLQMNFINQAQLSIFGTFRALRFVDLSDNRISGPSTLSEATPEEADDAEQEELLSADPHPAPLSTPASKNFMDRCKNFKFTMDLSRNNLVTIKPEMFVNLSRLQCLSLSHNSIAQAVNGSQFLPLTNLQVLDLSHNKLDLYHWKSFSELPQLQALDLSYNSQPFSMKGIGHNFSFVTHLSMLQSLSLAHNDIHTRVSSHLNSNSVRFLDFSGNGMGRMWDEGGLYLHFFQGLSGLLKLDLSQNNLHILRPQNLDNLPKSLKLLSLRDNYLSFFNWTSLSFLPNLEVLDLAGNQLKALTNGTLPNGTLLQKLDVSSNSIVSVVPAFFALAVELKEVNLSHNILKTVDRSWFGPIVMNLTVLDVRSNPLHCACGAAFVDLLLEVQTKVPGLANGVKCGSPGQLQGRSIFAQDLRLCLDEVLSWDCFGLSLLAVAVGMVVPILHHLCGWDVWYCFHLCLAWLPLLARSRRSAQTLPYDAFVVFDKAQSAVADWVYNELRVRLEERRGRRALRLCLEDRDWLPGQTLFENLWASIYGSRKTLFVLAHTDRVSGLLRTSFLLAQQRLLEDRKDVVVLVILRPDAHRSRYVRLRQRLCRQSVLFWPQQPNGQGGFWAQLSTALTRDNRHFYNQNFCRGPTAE
The series can be described thus: Activation of mouse TLR9 expressed in HEK293 assessed as induction of NF-kappaB activity reporter gene assay. Type of series: cell-based.

For series [9], the system named is PBMC. The experiment in a line: Immunomodulatory activity in human PBMC assessed as induction of IL12 at 100 ug/ml after 24 hrs. Type of series: functional, cell-based. The method, boiled down: as §1

Toll-like receptor 3 (Homo sapiens), sequence (O15455 whole entry): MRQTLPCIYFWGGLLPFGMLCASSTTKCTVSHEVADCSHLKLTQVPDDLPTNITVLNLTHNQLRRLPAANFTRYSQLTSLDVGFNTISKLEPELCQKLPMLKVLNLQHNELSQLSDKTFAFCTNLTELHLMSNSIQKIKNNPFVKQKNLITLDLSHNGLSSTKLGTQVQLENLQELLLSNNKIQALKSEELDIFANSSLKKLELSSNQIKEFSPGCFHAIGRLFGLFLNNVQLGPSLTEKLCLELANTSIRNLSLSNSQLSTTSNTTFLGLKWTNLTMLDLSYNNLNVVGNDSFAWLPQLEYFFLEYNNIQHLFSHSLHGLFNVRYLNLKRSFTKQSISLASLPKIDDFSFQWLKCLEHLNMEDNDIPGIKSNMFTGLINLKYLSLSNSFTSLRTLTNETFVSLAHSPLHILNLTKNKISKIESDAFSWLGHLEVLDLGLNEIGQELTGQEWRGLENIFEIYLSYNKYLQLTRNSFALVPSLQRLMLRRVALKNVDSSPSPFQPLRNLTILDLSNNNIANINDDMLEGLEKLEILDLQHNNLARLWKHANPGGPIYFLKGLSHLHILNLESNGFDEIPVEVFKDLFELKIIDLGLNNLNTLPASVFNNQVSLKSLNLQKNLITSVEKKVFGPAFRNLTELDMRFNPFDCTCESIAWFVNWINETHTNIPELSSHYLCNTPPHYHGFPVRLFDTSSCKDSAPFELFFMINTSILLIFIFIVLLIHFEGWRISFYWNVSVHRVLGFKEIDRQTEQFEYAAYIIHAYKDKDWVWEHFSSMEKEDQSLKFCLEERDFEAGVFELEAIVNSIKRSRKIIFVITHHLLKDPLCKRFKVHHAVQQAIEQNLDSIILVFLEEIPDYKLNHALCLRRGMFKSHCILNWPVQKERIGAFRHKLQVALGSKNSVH

As to `Nc1ccn([C@@H]2O[C@H](COP(=O)(S)O[C@H]3[C@@H](O)[C@H](n4cnc5c(N)ncnc54)O[C@@H]3CO)[C@@H](OP(=O)(S)OC[C@H]3O[C@@H](n4ccc(=O)[nH]c4=O)[C@H](O)[C@@H]3OP(=O)(S)OC[C@H]3O[C@@H](n4ccc(=O)[nH]c4=O)[C@H](O)[C@@H]3OP(=O)(S)OC[C@H]3O[C@@H](n4ccc5c(=O)[nH]c(N)nc54)[C@H](O)[C@@H]3OP(=O)(S)OC[C@H]3O[C@@H](n4cnc5c(N)ncnc54)[C@H](O)[C@@H]3OP(=O)(S)OC[C@H]3O[C@@H](n4cnc5c(N)ncnc54)[C@H](O)[C@@H]3OP(=O)(S)OC[C@H]3O[C@@H](n4ccc5c(=O)[nH]c(N)nc54)[C@H](O)[C@@H]3OP(=O)(S)OC[C@H]3O[C@@H](n4ccc(N)nc4=O)[C@H](O)[C@@H]3OP(=O)(S)OC[C@H]3O[C@@H](n4ccc(=O)[nH]c4=O)[C@H](O)[C@@H]3OP(=O)(S)OC[C@H]3O[C@@H](n4ccc(=O)[nH]c4=O)[C@H](O)[C@@H]3OP(=O)(S)OCC(O)COP(=O)(S)O[C@H]3[C@@H](O)[C@H](n4ccc(=O)[nH]c4=O)O[C@@H]3COP(=O)(S)O[C@H]3[C@@H](O)[C@H](n4ccc(=O)[nH]c4=O)O[C@@H]3COP(=O)(S)O[C@H]3[C@@H](O)[C@H](n4ccc(N)nc4=O)O[C@@H]3COP(=O)(S)O[C@H]3[C@@H](O)[C@H](n4ccc5c(=O)[nH]c(N)nc54)O[C@@H]3COP(=O)(S)O[C@H]3[C@@H](O)[C@H](n4cnc5c(N)ncnc54)O[C@@H]3COP(=O)(S)O[C@H]3[C@@H](O)[C@H](n4cnc5c(N)ncnc54)O[C@@H]3COP(=O)(S)O[C@H]3[C@@H](O)[C@H](n4ccc5c(=O)[nH]c(N)nc54)O[C@@H]3COP(=O)(S)O[C@H]3[C@@H](O)[C@H](n4ccc(=O)[nH]c4=O)O[C@@H]3COP(=O)(S)O[C@H]3[C@@H](O)[C@H](n4ccc(=O)[nH]c4=O)O[C@@H]3COP(=O)(S)O[C@H]3[C@@H](O)[C@H](n4ccc(N)nc4=O)O[C@@H]3COP(=O)(S)O[C@H]3[C@@H](O)[C@H](n4cnc5c(N)ncnc54)O[C@@H]3CO)[C@H]2O)c(=O)n1` (stereo partly drawn), the values for the Activity in [1] and in [9] were 170 pg/mL and 442 pg/mL, respectively. Moreover, the result in series [2] and in series [3] was Active. The fold change (FC) in series [4] was found to be 2. Moreover, the result in series [5] and in series [8] was inactive. Also, the remaining at 10 min in series [6] was 79%. In [7], the IFN-alpha was found to be 218 pg/mL.

Consider `Nc1ccn([C@@H]2O[C@H](COP(=O)(S)O[C@H]3[C@@H](O)[C@H](n4ccc5c(=O)[nH]c(N)nc54)O[C@@H]3COP(=O)(S)O[C@H]3[C@@H](O)[C@H](n4cnc5c(N)ncnc54)O[C@@H]3COP(=O)(S)O[C@H]3[C@@H](O)[C@H](n4cnc5c(N)ncnc54)O[C@@H]3COP(=O)(S)O[C@H]3[C@@H](O)[C@H](n4ccc5c(=O)[nH]c(N)nc54)O[C@@H]3COP(=O)(S)O[C@H]3[C@@H](O)[C@H](n4ccc(=O)[nH]c4=O)O[C@@H]3COP(=O)(S)O[C@H]3[C@@H](O)[C@H](n4ccc(=O)[nH]c4=O)O[C@@H]3COP(=O)(S)O[C@H]3[C@@H](O)[C@H](n4cnc5c(N)ncnc54)O[C@@H]3COP(=O)(S)O[C@H]3[C@@H](O)[C@H](n4cnc5c(N)ncnc54)O[C@@H]3CO)[C@@H](OP(=O)(S)OC[C@H]3O[C@@H](n4ccc(=O)[nH]c4=O)[C@H](O)[C@@H]3OP(=O)(S)OC[C@H]3O[C@@H](n4ccc(=O)[nH]c4=O)[C@H](O)[C@@H]3OP(=O)(S)OCC(O)COP(=O)(S)O[C@H]3[C@@H](O)[C@H](n4ccc(=O)[nH]c4=O)O[C@@H]3COP(=O)(S)O[C@H]3[C@@H](O)[C@H](n4ccc(=O)[nH]c4=O)O[C@@H]3COP(=O)(S)O[C@H]3[C@@H](O)[C@H](n4ccc(N)nc4=O)O[C@@H]3COP(=O)(S)O[C@H]3[C@@H](O)[C@H](n4ccc5c(=O)[nH]c(N)nc54)O[C@@H]3COP(=O)(S)O[C@H]3[C@@H](O)[C@H](n4cnc5c(N)ncnc54)O[C@@H]3COP(=O)(S)O[C@H]3[C@@H](O)[C@H](n4cnc5c(N)ncnc54)O[C@@H]3COP(=O)(S)O[C@H]3[C@@H](O)[C@H](n4ccc5c(=O)[nH]c(N)nc54)O[C@@H]3COP(=O)(S)O[C@H]3[C@@H](O)[C@H](n4ccc(=O)[nH]c4=O)O[C@@H]3COP(=O)(S)O[C@H]3[C@@H](O)[C@H](n4ccc(=O)[nH]c4=O)O[C@@H]3COP(=O)(S)O[C@H]3[C@@H](O)[C@H](n4cnc5c(N)ncnc54)O[C@@H]3COP(=O)(S)O[C@H]3[C@@H](O)[C@H](n4cnc5c(N)ncnc54)O[C@@H]3CO)[C@H]2O)c(=O)n1` (stereo partly drawn), for which the Activity in [1] was determined as 29.3 pg/mL; in series [9], 401 pg/mL. Also, the outcome in [2] and in [3] was Active. Besides, the fold change (FC) in series [4] amounted to 1.6. Besides, the outcome in series [5] and in series [8] was inactive. Moreover, the remaining at 10 min in series [6] was 83%. In addition, in [7], the IFN-alpha was 95.5 pg/mL.
